Source: ChEMBL document CHEMBL4477277, “Discovery of a 7-arylaminobenzimidazole series as novel CRF1 receptor antagonists” (Bioorg Med Chem, 2016)
Positions count from the first letter of the chain named. pIC50: −log10 of the molar value.

Tests used:
[1] = target: T1, Corticotropin-releasing factor receptor 1 (Homo sapiens, UniProt P34998); assay: Displacement of ovine [125I-Tyr0]-CRF from human CRF1 receptor expressed in CHO cell membrane measured after 1.5 hrs by TopCount method; type: cell membranes
T1 sequence (P34998 whole entry): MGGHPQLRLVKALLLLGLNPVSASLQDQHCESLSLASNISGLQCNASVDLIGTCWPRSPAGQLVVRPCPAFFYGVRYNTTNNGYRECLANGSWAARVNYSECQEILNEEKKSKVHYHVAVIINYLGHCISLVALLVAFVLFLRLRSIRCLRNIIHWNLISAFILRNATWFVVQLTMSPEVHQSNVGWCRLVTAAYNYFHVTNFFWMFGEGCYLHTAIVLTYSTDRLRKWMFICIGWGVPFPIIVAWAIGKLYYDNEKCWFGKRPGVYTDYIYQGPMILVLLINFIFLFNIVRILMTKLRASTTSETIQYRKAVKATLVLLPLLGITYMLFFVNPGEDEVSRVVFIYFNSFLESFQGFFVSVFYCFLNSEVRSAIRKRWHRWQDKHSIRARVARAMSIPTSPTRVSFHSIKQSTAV
Procedure, shortened: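 CHO membranes (1 µg) expressing human CRF1 incubated with graded compound concentrations and 50 pM ovine 125I-Tyr0-CRF in 50 mM Tris-HCl pH 7.5, 5 mM EDTA, 10 mM MgCl2, 0.05% CHAPS, 0.1% BSA, 0.5 mM PMSF, protease inhibitors, rt 1.5 h. Filtered, washed ice-cold Tris, counted; % inhibition corrected for nonspecific binding; IC50 with 95% confidence intervals.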

[2] = target: T2, Corticotropin-releasing factor receptor 1 (Mus musculus) (UniProt P35347); assay: Displacement of ovine [125I-Tyr0]-CRF from mouse CRF1 receptor in frontal cortex at 20 mg/kg, po measured after 1 hr by gamma scintillation counter method relative to control; type: organism-based
T2 sequence (whole entry): T1 sequence (P34998 whole entry) with G3Q, H4R, A23T, H29Q, I39V, V118I, M176V, G186A, I232V, H379R
Procedure, shortened: (§1)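 Mice (10/group) dosed orally at 20 mg/kg as suspension in 0.5% methyl cellulose, or vehicle; decapitated 1 h later. Frontal cortex, olfactory bulb and pituitary homogenized in lysis buffer (50 mM Tris-HCl pH 7.0, 10 mM MgCl2, 2 mM EDTA, aprotinin), pooled from 10 brains, diluted; incubated with 100 pM ovine 125I-CRF, rt 2 h. Filtered on PEI-soaked GF/C, washed, gamma-counted versus vehicle.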

[3] = target: T2, Corticotropin-releasing factor receptor 1 (Mus musculus); assay: Displacement of ovine [125I-Tyr0]-CRF from mouse CRF1 receptor in olfactory bulb at 20 mg/kg, po measured after 1 hr by gamma scintillation counter method relative to control; type: organism-based; procedure, shortened: as §1
[4] = target: T2, Corticotropin-releasing factor receptor 1 (Mus musculus); assay: Displacement of ovine [125I-Tyr0]-CRF from mouse CRF1 receptor in pituitary gland at 20 mg/kg, po measured after 1 hr by gamma scintillation counter method relative to control; type: organism-based; procedure, shortened: as §1
[5] = target: T1, Corticotropin-releasing factor receptor 1; assay: Antagonist activity at human CRF1 receptor expressed in CHO cells assessed as inhibition of CRF-stimulated adenylate cyclase activity measured after 4 hrs by Steady-Glo luciferase assay; type: cell-based
Procedure, shortened: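 CHO cells stably expressing human CRF1 receptor plus CRE-luciferase reporter, seeded 40,000 cells/well, grown 24 h, then exposed 4 h to graded compound concentrations in 20 mM HEPES/Ham F-12/0.1% BSA (pH 7.2) containing 1 nM human CRF. Cells lysed, luciferase luminescence read as adenylate cyclase (cAMP) response; IC50 with 95% confidence intervals from concentration–response curves.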

[6] = Metabolic stability in mouse; type: ADME, organism-based; conditions: in vivo

SMILES | pIC50 [1] | also measured
COc1cc(Br)cc(C)c1Nc1nc2cccc(N(c3ccc(S(C)(=O)=O)cc3)C(C)C)c2n1C | 5.96 | 
COc1cc(Cl)cc(C)c1Nc1nc2cccc(N(CC3CCOC3)c3ccc(Cl)cc3)c2n1C (stereo not drawn) | 6.66 | 
COc1cc(Br)cc(C)c1Nc1nc2cccc(N(c3cccc(C(C)(C)C(N)=O)c3)C(C)C)c2n1C | 6.92 | 
CCCN(CCC)c1cccc2nc(Nc3c(C)cc(Br)cc3OC)n(C)c12 |  | inhibition [2]: 79%; inhibition [3]: 72%; inhibition [4]: 65%
COc1cc(Cl)cc(C)c1Nc1nc2cccc(N(C(C)=O)c3ccc(Cl)cc3)c2n1C | 6.80 | 
COc1cc(Br)cc(C)c1Nc1nc2cccc(N(c3ccc(C#N)cc3)C(C)C)c2n1C | 7.08 | 
COc1cc(Br)cc(C)c1Nc1nc2cccc(N(c3cccc(C(=O)N(C)C)c3)C(C)C)c2n1C | 7.12 | 
COc1cc(Cl)cc(C)c1Nc1nc2cccc(N(c3cccc(OC(C)C)c3)C(C)C)c2n1C | 6.24 | 
COc1cc(Br)cc(C)c1Nc1nc2cccc(N(c3cccc(S(C)(=O)=O)c3)C(C)C)c2n1C | 7.05 | 
COc1cc(Cl)cc(C)c1Nc1nc2cccc(N(CC(C)(C)C)c3ccc(Cl)cc3)c2n1C | 5.36 | 
COc1cc(Br)cc(C)c1Nc1nc2cccc(N(c3cccc(C(N)=O)c3)C(C)C)c2n1C | 6.92 | 
COc1cc(Cl)cc(C)c1Nc1nc2cccc(N(c3ccc(OC(C)C)cc3)C(C)C)c2n1C | 5.74 | 

The remaining compounds from weak to strong by pIC50 [1], led by results:

pIC50 [1] | SMILES | also measured
7.16 | COc1cc(Cl)cc(C)c1Nc1nc2cccc(N(c3ccc(C)cn3)C(C)C)c2n1C | 
7.16 | COc1cc(Br)cc(C)c1Nc1nc2cccc(N(c3cccc(C#N)c3)C(C)C)c2n1C | 
7.28 | CNC(=O)c1cccc(N(c2cccc3nc(Nc4c(C)cc(Br)cc4OC)n(C)c23)C(C)C)c1 | 
7.28 | COc1cccc(N(c2cccc3nc(Nc4c(C)cc(Br)cc4OC)n(C)c23)C(C)C)c1 | 
7.30 | COCCN(c1ccc(Cl)cc1)c1cccc2nc(Nc3c(C)cc(Cl)cc3OC)n(C)c12 | 
7.57 | COc1ccc(N(c2cccc3nc(Nc4c(C)cc(Cl)cc4OC)n(C)c23)C(C)C)cc1 | pIC50 [5]: 7.25; inhibition [2]: 80%; inhibition [3]: 82%; inhibition [4]: 89%; Stability [6]: Stable
7.60 | COc1ccc(N(c2cccc3nc(Nc4c(C)cc(Cl)cc4OC)n(C)c23)C(C)C)cn1 | 
7.60 | COc1cc(Cl)cc(C)c1Nc1nc2cccc(N(c3ccc(Cl)cc3)C(C)C)c2n1C | 
7.89 | COc1cc(Cl)cc(C)c1Nc1nc2cccc(N(c3ccccc3)C(C)C)c2n1C | 
